hERG protect: compounds protecting human hERG from proarrhythmic drug block; 0.51% of 310,000 active; activation (rescue from dofetilide block), less the hit threshold, % at 10 µM; CHO-hERG, FluxOR thallium flux, dofetilide IC70 present; AID 1511;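 active = activation above the mean of controls blocked by dofetilide plus 5 SD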;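 note: thallium influx through hERG after potassium depolarization seen as dye fluorescence rise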
KCNQ1 inh: inhibitors of human KCNQ1 potassium channel; P51787; B-score at 10 µM; CHO-K1 KCNQ1, FluxOR thallium flux fluorescence; active compounds read high; 1.3% of 310,000 active; AID 2642;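 active = compounds whose thallium flux B-score, printed positive for inhibition, exceeds three library SD while starting fluorescence stays within three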;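 note: channel opened by potassium depolarization with thallium stimulus after 20 min compound exposure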
KCNK9 block: human KCNK9 channel inhibition | Q9NPC2 | HEK293 KCNK9, FluxOR thallium flux fluorescence; active compounds read low | B-score at 10 µM | 1.2% of 310,000 active | AID 488922;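 active = ratio B-score over 3 SD below the library mean, with starting fluorescence within 5 SD of its mean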;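 note: negative B-score means less thallium flux so channel inhibition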
KCNK3 inh: human KCNK3 channel inhibition, primary screen | O14649 | CHO-KCNK3 thallium flux, FluxOR fluorescence; active compounds read low | B-score at 10 µM | 0.84% of 340,000 active;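 active = B-score under library mean minus 4 SD, starting fluorescence ratio at most library mean plus 5 SD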;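 note: more negative B-score means stronger inhibition of thallium flux through KCNK3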
Kir21 block: Kir2.1 (mouse) channel inhibition. P35561. HEK293-Kir2.1, FluxOR thallium flux fluorescence; active compounds read low. B-score at 10 µM. 0.85% of 310,000 active;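 active = fluorescence ratio B-score at or below minus 3 SD of library scores, with starting-brightness B-score within 2 SD, cut at about -4.2 in these data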;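 note: channel flux triggered by added potassium and thallium sulfate stimulus; B-score of peak minus minimum fluorescence over baseline after thallium stimulus; more negative B-score means stronger Kir2.1 block with less thallium influx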
Target sequence (P35561 whole entry, looked up): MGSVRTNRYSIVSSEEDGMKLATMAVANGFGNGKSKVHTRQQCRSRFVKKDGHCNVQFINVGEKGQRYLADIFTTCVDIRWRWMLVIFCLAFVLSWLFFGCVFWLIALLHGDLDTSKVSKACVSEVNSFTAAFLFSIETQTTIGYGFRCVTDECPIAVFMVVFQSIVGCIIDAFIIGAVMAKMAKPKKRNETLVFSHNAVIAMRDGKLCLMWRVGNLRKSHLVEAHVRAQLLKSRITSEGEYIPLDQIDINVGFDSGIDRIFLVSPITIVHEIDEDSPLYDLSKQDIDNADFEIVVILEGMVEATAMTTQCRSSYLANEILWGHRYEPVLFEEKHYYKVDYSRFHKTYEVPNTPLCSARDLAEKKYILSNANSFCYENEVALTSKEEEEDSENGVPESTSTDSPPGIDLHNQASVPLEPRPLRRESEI
KCNQ1 pot: human KCNQ1 channel potentiation or activation. AID 2648. CHO-K1 KCNQ1, thallium flux FluxOR fluorescence; active compounds read high. P51787. B-score at 10 µM. 0.35% of 310,000 active;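 active = fluorescence ratio B-score, a plate-corrected score, at least three library SD, with initial intensity B-score within 5 SD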
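Medium – assay buffer, equal DMSO in all wells · Material – CHO-K1 cell line with stable KCNQ1 potassium channel expression · Signal – kinetic FluxOR thallium fluorescence, 10-s 1-Hz baseline, 110-s post-stimulus read · Compound – single concentration per compound, DMSO matched to controls · Schedule – 37 °C overnight plating, 90-min dark dye load, 20-min compound pretreatment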
* marks the source's active call; other numbers are inactive results. This is a sample that favours compounds with a hit; in the whole collection about 3.7% have one here.

`Cc1nn(C(C)C)c(C)c1CN1CCC(C(=O)Nc2cccc(-c3cccc(F)c3)c2)CC1` gave hERG protect -5.8, KCNQ1 inh inactive, KCNK9 block inactive, KCNK3 inh inactive, Kir21 block -0.01 and KCNQ1 pot inactive.
For CCC(C(=O)OCC(=O)Nc1c(Cl)cccc1Cl)c1ccccc1 (configuration not stated) the results were hERG protect -5.9, KCNQ1 inh inactive, KCNK9 block inactive, KCNK3 inh inactive, Kir21 block -6.89* and KCNQ1 pot inactive.
Cc1cccc(C)c1OCC(=O)N(Cc1ccc(N(C)C)cc1)C1CCS(=O)(=O)C1 (configuration not stated) was read as hERG protect -9.2, KCNQ1 inh inactive, KCNK9 block inactive, KCNK3 inh inactive, Kir21 block 1.05 and KCNQ1 pot inactive.
For CCOC(=O)C1CCN(S(=O)(=O)c2c(Cl)ccc3nonc23)CC1 the results were hERG protect -18.6, KCNQ1 inh inactive, KCNK9 block inactive, KCNK3 inh inactive, Kir21 block -1.14 and KCNQ1 pot 9*.
Screening CC(C)[C@H](N[C@@H](C)c1ccccc1)c1c(O)ccc2ccccc12 returned hERG protect -1.7, KCNQ1 inh inactive, KCNK9 block inactive, KCNK3 inh inactive, Kir21 block -0.42 and KCNQ1 pot inactive.
For O=C(c1cccc(C(=O)N(c2ccccn2)C2CCCCC2)c1)N(c1ccccn1)C1CCCCC1 the results were hERG protect -6.0, KCNQ1 inh inactive, KCNK9 block inactive, KCNK3 inh inactive, Kir21 block 0.42 and KCNQ1 pot inactive.
`CCOC(=O)N1CCN(C(=O)COC(=O)c2ccc(S(=O)(=O)N(CC)CC)cc2)CC1` gave hERG protect -10.0, KCNQ1 inh inactive, KCNK9 block inactive, KCNK3 inh inactive, Kir21 block 0.47 and KCNQ1 pot inactive.
Screening O=C(Nc1ccccc1C(=O)N1CCCCC1)c1ccc(Cl)cc1Cl returned hERG protect -6.8, KCNQ1 inh inactive, KCNK9 block inactive, KCNK3 inh inactive, Kir21 block -0.06 and KCNQ1 pot inactive.
Screening NC(=O)C1CCN(Cc2cccc(OCc3ccccc3)c2)CC1 returned hERG protect -0.3, KCNQ1 inh inactive, KCNK9 block inactive, KCNK3 inh inactive, Kir21 block -0.37 and KCNQ1 pot inactive.
Screening CCCc1cc(=O)[nH]c(SCC(=O)NN(c2ccccc2)c2ccccc2)n1 returned hERG protect -7.9, KCNQ1 inh inactive, KCNK9 block inactive, KCNK3 inh inactive, Kir21 block 0.92 and KCNQ1 pot inactive.
Screening COc1ccc(-c2cn3nc(SCC(=O)NC4CCCCC4)ccc3n2)cc1 returned hERG protect 5.3*, KCNQ1 inh inactive, KCNK9 block inactive, KCNK3 inh inactive, Kir21 block -2.39 and KCNQ1 pot inactive.
`Cc1ccc(C(=O)/C=C\NCc2ccccc2)cc1` gave hERG protect -8.1, KCNQ1 inh inactive, KCNK9 block inactive, KCNK3 inh inactive, Kir21 block -0.46 and KCNQ1 pot inactive.
CCN(CC)c1ccc(/C=N/NC(=O)c2nnn(-c3nonc3N)c2C(C)C)c(O)c1 was read as hERG protect -18.4, KCNQ1 inh 7*, KCNK9 block inactive, KCNK3 inh inactive, Kir21 block -1.75 and KCNQ1 pot inactive.
Cc1cccc(-n2c(N)c(-c3nc4ccccc4n3C)c3nc4ccccc4nc32)c1 was read as hERG protect -14.5, KCNQ1 inh inactive, KCNK9 block inactive, KCNK3 inh -8.76*, Kir21 block -0.09 and KCNQ1 pot inactive.
For CN(C(=O)CN1C(=O)c2cccc(N)c2C1=O)C1CCCCC1 the results were KCNK3 inh inactive.
Cc1cc(NC(=O)c2cccs2)cc(-c2nc3ncccc3o2)c1O was read as hERG protect -3.2, KCNQ1 inh inactive, KCNK9 block -8*, KCNK3 inh inactive, Kir21 block 1.48 and KCNQ1 pot inactive.
For Cc1cc([N+](=O)[O-])ccc1NC(=S)NC(=O)C(c1ccccc1)c1ccccc1 the results were hERG protect -7.7, KCNQ1 inh 7*, KCNK9 block inactive, KCNK3 inh inactive, Kir21 block 1.67 and KCNQ1 pot inactive.
`NS(=O)(=O)c1cccc(NC(=O)c2cccs2)c1` gave hERG protect -6.0, KCNQ1 inh inactive, KCNK9 block inactive, KCNK3 inh inactive, Kir21 block -1.32 and KCNQ1 pot inactive.
`CC(Oc1ccccc1)c1ccnn1S(=O)(=O)c1ccccc1` (configuration not stated) gave hERG protect -5.3, KCNQ1 inh inactive, KCNK9 block inactive, KCNK3 inh inactive, Kir21 block -8.57* and KCNQ1 pot inactive.
`COC(CN1CCc2c(C)nc3c(C#N)cnn3c21)OC` gave hERG protect 6.3*, KCNQ1 inh inactive, KCNK9 block inactive, KCNK3 inh inactive, Kir21 block 0.55 and KCNQ1 pot inactive.
Clc1cc(Br)ccc1OCCOCCOc1cccc2cccnc12 was read as hERG protect -1.8, KCNQ1 inh inactive, KCNK9 block inactive, KCNK3 inh inactive, Kir21 block -0.73 and KCNQ1 pot inactive.
Screening O=C(NC(=S)Nc1ccccc1N1CCCCC1)c1cccs1 returned hERG protect 7.5*, KCNQ1 inh inactive, KCNK9 block inactive, KCNK3 inh inactive, Kir21 block -0.38 and KCNQ1 pot 12*.
Screening COCCNC(=O)C(=O)N/N=C/c1ccc(C(=O)OC)cc1 returned hERG protect 14.0*, KCNQ1 inh inactive, KCNK9 block inactive, KCNK3 inh inactive, Kir21 block -0.09 and KCNQ1 pot inactive.
For CN(CCCNC(=O)c1cc2c(Cl)nc3ccccc3c2s1)Cc1ccccc1 the results were hERG protect -21.6, KCNQ1 inh inactive, KCNK9 block inactive, KCNK3 inh inactive, Kir21 block -4.97* and KCNQ1 pot inactive.
For CC(CNC(=O)c1ccc(C#N)cc1)NC(=O)c1ccc(C#N)cc1 (configuration not stated) the results were hERG protect -2.8, KCNQ1 inh inactive, KCNK9 block inactive, KCNK3 inh inactive, Kir21 block -0.06 and KCNQ1 pot inactive.
For O=C(NCC1CCCCC1)c1cccc(Br)c1 the results were hERG protect -7.3, KCNQ1 inh inactive, KCNK9 block inactive, KCNK3 inh inactive, Kir21 block -0.24 and KCNQ1 pot inactive.
Screening O=C(N[C@H](Cc1ccc(Cl)cc1)C(=O)O)OCC1c2ccccc2-c2ccccc21 returned hERG protect -12.6, KCNQ1 inh inactive, KCNK9 block inactive, KCNK3 inh inactive, Kir21 block 0.39 and KCNQ1 pot inactive.
